Most compounds without a hit are left out; they make up all but 3.5% or so of the library.
MrgX1 antag = antagonists of human MrgX1 receptor, primary screen, HEK293 cells, Fluo-4 calcium flux; Mas-related G-protein coupled receptor member X1 (Homo sapiens), Q96LB2; B-score at 10 µM; BAM8-22 antagonism; active compounds read low; actives 1.3% (n = 310,000);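 active = calcium-response B-score plate-corrected more than 3 library SD below zero, starting fluorescence within 5 deviations, no agonist response on first addition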;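 also: peak minus trough fluorescence over baseline after final BAM8-22 challenge near maximal dose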
Target sequence (Q96LB2 whole entry, looked up): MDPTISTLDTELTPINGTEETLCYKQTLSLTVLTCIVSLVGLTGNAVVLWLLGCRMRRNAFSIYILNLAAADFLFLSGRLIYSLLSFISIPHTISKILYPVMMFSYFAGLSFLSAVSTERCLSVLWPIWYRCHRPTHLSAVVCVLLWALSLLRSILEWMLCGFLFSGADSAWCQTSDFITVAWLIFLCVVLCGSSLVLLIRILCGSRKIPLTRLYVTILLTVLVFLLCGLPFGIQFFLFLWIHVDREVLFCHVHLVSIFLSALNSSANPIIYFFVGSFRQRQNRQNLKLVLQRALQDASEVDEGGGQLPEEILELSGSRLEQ
MrgX1 agonist = agonists of human MrgX1 receptor, primary screen, HEK293 cells, Fluo-4 calcium flux | Mas-related G-protein coupled receptor member X1 (Homo sapiens), Q96LB2 | Fluo-4 calcium fluorescence, agonist mode; active compounds read high | B-score at 10 µM | actives 0.44% (n = 310,000) | AID 588627, 2011;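 active = calcium response B-score plate-corrected fluorescence ratio at least 3 library SD, with starting fluorescence B-score inside 5 SD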
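Test system: HEK293 cells stably expressing human MrgX1 receptor; amount: 15,000 cells per well; doses: compound delivered in addition one of three; times: overnight plating before 1 h dye loading; detection: Fluo-4 NW calcium-flux fluorescence, kinetic read; read-out basis: B-scored fluorescence response ratio; controls: positive and negative controls per plate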
RGS4 act = RGS4 potentiators or activators, primary screen, cell-based, HEK293 M3R inducible RGS4, calcium flux; carbachol calcium flux Fluo4; active compounds read low; B-score at 10 µM; actives 0.92% (n = 310,000);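 active = B-score of the integrated calcium signal more than 4 SD below the library mean, with starting fluorescence not abnormally high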;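 also: negative B-score means reduced calcium response which marks RGS4 activation or potentiation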
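Reagent: ECmax carbachol challenge; Test system: M3R-expressing HEK293 line, RGS4 induced by doxycycline; Schedule: overnight RGS4 induction, 30 min dye load 37 °C, 20 min compound RT; Detection: calcium dye Fluo4 fluorescence; Read-out: Agonist-evoked peak-minus-minimum fluorescence over baseline, integrated ratio, B score.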
MrgX1 allo act = positive allosteric modulators of MrgX1, primary screen, HEK293 cells, Fluo-4 calcium flux. Mas-related G-protein coupled receptor member X1 (Homo sapiens), Q96LB2. actives 0.63% (n = 310,000). AID 588675, 2011. FDSS; active compounds read high. B-score at 10 µM;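 active = plate-corrected calcium response at least 3 library SD above typical, normal starting fluorescence, not activating the receptor alone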;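 also: compound read alongside a low EC10 to EC30 dose of BAM8-22 agonist; peak minus trough fluorescence over baseline measured at the second addition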
RGS4 block = RGS4 inhibitors, primary screen, cell-based, HEK293 M3R inducible RGS4, calcium flux; Regulator of G-protein signaling 4 (Homo sapiens), P49798; Fluo-4 calcium flux; active compounds read high; triggered by carbachol at its EC20; B-score at 10 µM; actives 0.45% (n = 310,000); AID 463165, 2010;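 active = B-score, a plate-corrected calcium signal, over three deviations above library mean, with baseline fluorescence within five deviations of library mean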;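 also: RGS4 expression induced by doxycycline in cells with stable M3 receptor; B-score is computed from the integrated fluorescence ratio over baseline after carbachol; higher B-score means a larger calcium signal and so more RGS4 inhibition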
Target sequence (P49798 whole entry, looked up): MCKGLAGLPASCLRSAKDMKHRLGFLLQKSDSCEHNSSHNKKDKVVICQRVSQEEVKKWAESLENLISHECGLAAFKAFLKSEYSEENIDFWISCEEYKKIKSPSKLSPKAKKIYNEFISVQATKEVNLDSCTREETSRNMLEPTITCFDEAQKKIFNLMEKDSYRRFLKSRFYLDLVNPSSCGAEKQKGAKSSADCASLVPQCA
RGS4 block valid = enhanced carbachol calcium response, M3R/RGS4 cells, RGS4 inhibitor project, cell-based, validation screen, HEK293 M3R/RGS4, calcium flux; shares compounds with RGS4 block; carbachol calcium Fluo-4 fluorescence; carbachol added at its EC20; 0 = buffer wells, 100 = carbachol control; calcium response, % at 10 µM; actives 65% (n = 1,700);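 active = duplicate-averaged calcium response above the buffer-only control mean plus 5 SD of those controls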;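 also: integrated fluorescence ratio F max minus min over baseline F0; higher response in RGS4-induced cells means RGS4 inhibition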
RGS4 uninduced = carbachol calcium response in non-induced M3R cells, confirmation, counter-screen for RGS4 inhibitor project, cell-based, HEK293 M3R | actives 20% (n = 1,900) | shares compounds with RGS4 block | activity (percent), % at 10 µM | carbachol calcium Fluo-4; submaximal (EC20) carbachol stimulus; buffer wells 0%, carbachol control wells 100% | AID 493000, 2010; call rule not given here;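 also: RGS4 induction absent so cells express M3R without RGS4; higher means more calcium signal and flags a non-specific hit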
M3R basal Ca ctr = signal in non-induced cells without carbachol, RGS4 inhibitor counter-screen; calcium response (agonist-mode artifact), % at 10 µM; shares compounds with RGS4 block; actives 22% (n = 1,900); HEK293 M3R/RGS4 non-induced, Fluo-4 calcium, no carbachol; normalised: buffer wells 0%, carbachol wells 100%;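 active = duplicate-averaged calcium rise in uninduced cells above buffer wells' mean plus 5 SD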
Each line names hits and unclear results; the compound was inactive in the other large screens (follow-up assays come after a bar, where shown).

CN(C)S(=O)(=O)c1ccc(S(=O)(=O)N2CCCC(C(=O)NC3CCCC3)C2)cc1 (stereo unspecified)	none
COc1cccc(/C=C/C(=O)c2c(O)cc(C)oc2=O)c1O	RGS4 block 7.3 | RGS4 block valid 37% | RGS4 uninduced inactive | M3R basal Ca ctr inactive
COc1ccc(C)cc1S(=O)(=O)Nc1ccc(-n2c(C)nc3ccccc3c2=O)cc1	none
COc1ccc(-n2c(CNc3ccc(C)cc3)nnc2SCc2ccccc2)cc1	none | RGS4 uninduced inactive | M3R basal Ca ctr inactive
CCn1cc([N+](=O)[O-])c(C(=O)N2N=C(c3ccc(Cl)c(Cl)c3)CC2c2ccccc2O)n1 (stereo unspecified)	RGS4 block 6.4 | RGS4 block valid 22% | RGS4 uninduced inactive | M3R basal Ca ctr inactive
O=C(Nc1ccc(Cl)c(Cl)c1)NC1CCS(=O)(=O)C1 (stereo unspecified)	none
Cc1ccc(N2C(=O)C(O)(C(F)(F)F)C3=C2CC(C)(C)CC3=O)cc1C (stereo unspecified)	none
COc1ccc(Nc2nnc(-c3ccccc3)c3ccccc23)cc1C(=O)N1CCCCC1	RGS4 block 5 | RGS4 block valid 148% | RGS4 uninduced 88% | M3R basal Ca ctr inactive
Cc1nn(C)cc1S(=O)(=O)Nc1cccc(Cl)c1	none
CC(=O)Nc1ccc(S(=O)(=O)NCCC(=O)N2CCN(C(c3ccccc3)c3ccccc3)CC2)cc1	none
CCN(CC(=O)NCc1ccc(F)cc1)C(=O)CN1CCN(c2cc(Cl)ccc2C)CC1	none
Cn1c(OCc2ccco2)nc2c1c(=O)n(Cc1ccc(Cl)c(Cl)c1)c(=O)n2C	RGS4 block 5.9 | RGS4 block valid 6.5% | RGS4 uninduced inactive | M3R basal Ca ctr inactive
COc1ccc(C(=O)N2CCC(c3ccccc3)CC2)c(OC)c1OC	none
OCC1OC(n2cnc3c(NCCc4ccccc4)ncnc32)C(O)C1O (stereo unspecified)	RGS4 block 6.4 | RGS4 block valid 29% | RGS4 uninduced 68% | M3R basal Ca ctr inactive
O=C(Nc1cnc2ccccn2c1=O)c1ccc(Cl)cc1	RGS4 block 4.8 | RGS4 block valid inactive | RGS4 uninduced inactive | M3R basal Ca ctr inactive
Cc1ncc(C[n+]2csc(CCOC(=O)CC34CC5CC(CC(C5)C3)C4)c2C)c(N)n1	none
CCCCOc1ccc(/C=c2\sc3ncnn3c2=O)cc1	none | RGS4 block valid inactive | RGS4 uninduced inactive | M3R basal Ca ctr inactive
Cc1cc([N+](=O)[O-])nn1CCCC(=O)N1CCN(c2ccccc2)CC1	none
CCOC(=O)[C@@H]1[C@H]2COc3ccccc3[C@@H]2N2C(=O)N(c3ccc(C)cc3)C(=O)[C@]12C	none | RGS4 uninduced inactive | M3R basal Ca ctr inactive
NS(=O)(=O)c1ccc(CCNC(=O)c2ccccc2-c2ccccc2)cc1	none
O=Cc1ccc(-n2nncc2-c2ccc([N+](=O)[O-])cc2)cc1	RGS4 block 7.4 | RGS4 block valid 42.0% | RGS4 uninduced 65.5% | M3R basal Ca ctr inactive
Cc1cccc(/C(N)=N/OC(=O)c2ccc(Br)o2)c1	RGS4 block 5.2 | RGS4 block valid inactive | RGS4 uninduced inactive | M3R basal Ca ctr inactive
COc1ccc(C2=NN(CN3C(=O)C(=O)c4ccccc43)C(c3ccc(Br)cc3)C2)cc1 (stereo unspecified)	RGS4 block 11 | RGS4 block valid 38% | RGS4 uninduced 42% | M3R basal Ca ctr inactive
O=C1N=c2ccccc2=C1c1c(O)n(-c2cccc(F)c2)[nH]c1=O	RGS4 block 6.99 | RGS4 block valid 21.0% | RGS4 uninduced inactive | M3R basal Ca ctr inactive
Cc1ccc(C(=O)/C=C/C(=O)c2ccc(C)cc2)cc1	none | RGS4 uninduced inactive | M3R basal Ca ctr inactive
